Measurements taken from ChEMBL document CHEMBL4359902, “Development of novel chromeno[4,3-c]pyrazol-4(2H)-one derivates bearing sulfonylpiperazine as antitumor inhibitors targeting PI3Kα” (Eur J Med Chem, 2019).

How the values were obtained:
HCT-116 [1] = experiment: Cell cycle arrest in human HCT116 cells assessed as accumulation at S phase at 1 uM measured after 24 hrs by propidium iodide staining based flow cytometry analysis (reference value: 50.12 %); format: functional
HCT-116 [2] = experiment: Induction of apoptosis in human HCT116 cells assessed as upregulation of BAX expression measured after 24 hrs by Western blot analysis; format: functional, cell-based
Outline: (§1)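 HCT-116 cells treated at 0.25, 0.5 and 1 μM for 24 h, lysed in RIPA buffer with PMSF. Proteins separated by SDS-PAGE (8% or 10%), transferred to PVDF and probed with primary antibodies and HRP secondaries. β-actin served as internal control; bands quantified as bar graphs.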

[3] = molecular target: T1, Phosphatidylinositol 4,5-bisphosphate 3-kinase catalytic subunit delta isoform (Homo sapiens, UniProt O00329); experiment: Inhibition of PI3Kdelta (unknown origin) using diC8-PI(4,5)P2 as substrate incubated for 3 hrs in presence of ATP by fluorescence polarization assay
T1 sequence (O00329 whole entry): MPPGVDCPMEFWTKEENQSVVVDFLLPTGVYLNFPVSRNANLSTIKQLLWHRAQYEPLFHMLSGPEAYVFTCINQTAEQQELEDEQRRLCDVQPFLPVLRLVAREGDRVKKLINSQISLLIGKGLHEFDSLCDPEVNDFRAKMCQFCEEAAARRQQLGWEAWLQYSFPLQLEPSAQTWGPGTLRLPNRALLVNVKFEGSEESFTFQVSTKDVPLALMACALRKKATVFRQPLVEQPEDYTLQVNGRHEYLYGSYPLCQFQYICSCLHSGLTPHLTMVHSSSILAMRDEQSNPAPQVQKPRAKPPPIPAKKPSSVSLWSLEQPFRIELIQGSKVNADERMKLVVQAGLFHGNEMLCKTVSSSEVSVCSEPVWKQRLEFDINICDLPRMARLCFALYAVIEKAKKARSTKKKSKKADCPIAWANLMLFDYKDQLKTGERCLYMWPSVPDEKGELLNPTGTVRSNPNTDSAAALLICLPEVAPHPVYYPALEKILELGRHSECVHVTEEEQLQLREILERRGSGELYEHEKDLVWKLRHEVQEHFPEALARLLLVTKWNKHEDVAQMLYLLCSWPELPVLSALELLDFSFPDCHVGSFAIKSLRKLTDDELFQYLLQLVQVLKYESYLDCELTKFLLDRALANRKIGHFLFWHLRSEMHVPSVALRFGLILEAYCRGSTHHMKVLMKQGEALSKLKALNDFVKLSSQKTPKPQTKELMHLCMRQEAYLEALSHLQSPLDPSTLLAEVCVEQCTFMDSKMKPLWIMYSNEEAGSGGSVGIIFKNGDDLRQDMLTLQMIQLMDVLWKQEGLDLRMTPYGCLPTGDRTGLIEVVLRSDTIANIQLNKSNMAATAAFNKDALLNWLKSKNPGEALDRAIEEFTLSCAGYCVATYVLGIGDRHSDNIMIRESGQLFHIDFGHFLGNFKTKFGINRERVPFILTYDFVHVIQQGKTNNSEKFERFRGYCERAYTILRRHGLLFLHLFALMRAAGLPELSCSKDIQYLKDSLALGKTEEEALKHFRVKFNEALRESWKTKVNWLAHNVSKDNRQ
Outline: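 Fluorescence polarization competition assay, 10 μL reactions at pH 7: 2.5 mM MgCl₂, 5 mM HEPES, ATP, 10 mM DTT, 50 ng PI3K isoform, diC8-PI(4,5)P2 substrate. After 3 h at room temperature, reactions were chelator-quenched. Phosphoinositide binding protein and fluorophore-labelled tracer were added, then 1 h dark equilibration and polarization read.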

HCT-116 [4] = experiment: Cell cycle arrest in human HCT116 cells assessed as accumulation at G1 phase at 1 uM measured after 24 hrs by propidium iodide staining based flow cytometry analysis (reference value: 42.01 %); format: functional
HCT-116 [5] = experiment: Induction of apoptosis in human HCT116 cells assessed as early apoptotic cells at 1 uM measured after 24 hrs by annexin-v-FITC/propidium iodide staining based FACScan flow cytometry analysis (reference value: 10.0 %); format: functional
A549 = experiment: Antiproliferative activity against human A549 cells assessed as reduction in cell viability after 48 hrs by MTT assay; format: functional, cell-based; conditions: A549, 48 h
HCT-116 [6] = experiment: Induction of apoptosis in human HCT116 cells assessed as early apoptotic cells at 0.25 uM measured after 24 hrs by annexin-v-FITC/propidium iodide staining based FACScan flow cytometry analysis (reference value: 10.0 %); format: functional
HCT-116 [7] = experiment: Induction of apoptosis in human HCT116 cells assessed as necrotic cells at 1 uM measured after 24 hrs by annexin-v-FITC/propidium iodide staining based FACScan flow cytometry analysis (reference value: 1.87 %); format: functional
HCT-116 [8] = experiment: Induction of apoptosis in human HCT116 cells assessed as late apoptotic cells at 0.25 uM measured after 24 hrs by annexin-v-FITC/propidium iodide staining based FACScan flow cytometry analysis (reference value: 9.61 %); format: functional
HCT-116 [9] = experiment: Induction of apoptosis in human HCT116 cells assessed as increase in cleaved caspase-9 protein level measured after 24 hrs by Western blot analysis; format: functional, cell-based; outline: as §1

Q: Which results are given for O=c1oc2ccccc2c2nn(CN3CCN(S(=O)(=O)c4ccc(Cl)c([N+](=O)[O-])c4)CC3)cc12?
A: Activity (HCT-116 [1]): 33.78%; Activity (HCT-116 [2]): Dose-dependent effect; IC50 [3]: 120 nM; Activity (HCT-116 [4]): 58.13%; Activity (HCT-116 [5]): 25.5%; IC50 (A549): 60 nM; Activity (HCT-116 [6]): 16.1%; Activity (HCT-116 [7]): 1.04%; Activity (HCT-116 [8]): 21%; Activity (HCT-116 [9]): Dose-dependent effect
